Drawing on ChEMBL document CHEMBL1132831, “Synthesis and characterization of a potent and selective protein tyrosine phosphatase inhibitor, 2” (Bioorg Med Chem Lett, 2000), this text covers IC50 for six compounds.

A word on the IC50: it is the point on the concentration scale where inhibition reaches its midpoint. A high value points to weaker potency.

For test [1], the target named is T1, Receptor-type tyrosine-protein phosphatase C (Homo sapiens, UniProt P08575).
T1 sequence (P08575 whole entry): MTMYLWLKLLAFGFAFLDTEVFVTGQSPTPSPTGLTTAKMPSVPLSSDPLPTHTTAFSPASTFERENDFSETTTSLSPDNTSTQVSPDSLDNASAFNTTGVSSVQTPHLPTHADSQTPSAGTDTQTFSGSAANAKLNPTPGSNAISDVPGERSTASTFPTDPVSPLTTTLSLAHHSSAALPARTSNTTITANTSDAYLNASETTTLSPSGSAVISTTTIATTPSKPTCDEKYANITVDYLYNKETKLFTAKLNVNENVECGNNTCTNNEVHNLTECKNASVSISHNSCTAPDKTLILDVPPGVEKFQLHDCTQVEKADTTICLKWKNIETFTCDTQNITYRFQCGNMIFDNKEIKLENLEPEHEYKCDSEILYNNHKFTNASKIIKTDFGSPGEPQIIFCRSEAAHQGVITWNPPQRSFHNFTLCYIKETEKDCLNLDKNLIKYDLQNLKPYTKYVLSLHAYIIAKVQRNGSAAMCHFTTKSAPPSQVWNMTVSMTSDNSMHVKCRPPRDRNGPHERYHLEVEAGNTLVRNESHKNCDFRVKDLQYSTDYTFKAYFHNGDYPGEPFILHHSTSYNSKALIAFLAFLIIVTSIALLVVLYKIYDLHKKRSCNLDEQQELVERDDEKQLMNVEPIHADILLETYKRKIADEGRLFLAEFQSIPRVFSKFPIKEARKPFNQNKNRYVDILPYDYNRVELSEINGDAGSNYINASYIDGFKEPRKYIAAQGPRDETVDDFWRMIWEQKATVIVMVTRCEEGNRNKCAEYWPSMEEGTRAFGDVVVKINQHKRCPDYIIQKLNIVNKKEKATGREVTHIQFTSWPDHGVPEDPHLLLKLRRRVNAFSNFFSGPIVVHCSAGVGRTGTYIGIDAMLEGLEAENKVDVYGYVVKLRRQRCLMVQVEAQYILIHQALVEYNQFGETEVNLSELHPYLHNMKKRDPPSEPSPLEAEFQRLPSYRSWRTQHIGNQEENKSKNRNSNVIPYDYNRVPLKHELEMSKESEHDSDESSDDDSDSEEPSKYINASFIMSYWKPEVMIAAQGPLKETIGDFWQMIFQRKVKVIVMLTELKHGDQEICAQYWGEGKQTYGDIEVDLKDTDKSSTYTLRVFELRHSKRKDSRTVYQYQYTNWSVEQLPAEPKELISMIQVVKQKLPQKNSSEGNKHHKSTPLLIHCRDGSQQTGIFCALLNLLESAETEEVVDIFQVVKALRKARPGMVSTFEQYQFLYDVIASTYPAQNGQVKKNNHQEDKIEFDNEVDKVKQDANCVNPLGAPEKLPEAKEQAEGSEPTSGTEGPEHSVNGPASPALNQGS
The experiment in a line: The compound was evaluated for its inhibitory activity towards Protein tyrosine phosphatase of CD45. The essentials:
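Commercial enzyme with 1 mM p-nitrophenyl phosphate in 25 mM MOPS pH 6.5, 5 mM EDTA, 1 mM dithiothreitol. Compound was tested at various concentrations from 30 nM, with a 30 min incubation at 37 °C. The reaction was stopped with 1 N NaOH and read at 405 nm. IC50 was obtained by nonlinear regression curve fitting.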

Test [2] is described as follows: The compound was evaluated for its inhibitory effect of dual specificity phosphatases of VHR. In outline: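 Bacterially expressed GST-VHR fusion protein with 1 mM p-nitrophenyl phosphate in 25 mM MOPS pH 6.5, 5 mM EDTA, 1 mM dithiothreitol. Compound was present at various concentrations from 30 nM during 30 min at 37 °C. NaOH was then added and absorbance read at 405 nm. IC50 was derived by nonlinear regression.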

In test [1], `CC(C)Oc1ccc2[nH]c([S+]([O-])Cc3ccccn3)nc2c1` (configuration not stated) registered a 50% inhibitory concentration (IC50) of 120 µM. On to `CSc1ccnc(CSc2nc3ccc(OC(C)C)cc3[nH]2)c1`, for which the 50% inhibitory concentration (IC50) in test [1] is > 1000 µM. In test [2], VANADATE had a half-maximal inhibitory concentration (IC50) of 106 µM. `Cc1ccnc(C[S+]([O-])c2nc3ccc(OC(C)C)cc3[nH]2)c1` (configuration not stated): the IC50 in test [1] came to 380 µM. On to `CSc1ccnc(C[S+]([O-])c2nc3cc(OC(C)C)ccc3[nH]2)c1` (configuration not stated), for which the IC50 was 0.28 µM in test [1] and 50.2 µM in test [2]. Take `CSc1ccnc(C[S+]([O-])c2nc3ccc(OC4CCCCC4)cc3[nH]2)c1` (configuration not stated): the IC50 in test [1] amounted to 80.5 µM. In other words, the double-digit micromolar range.
